Compound activity as filed in PubChem BioAssay.
Rows were chosen to be rich in hits. Some 2.6% of all compounds tested hit in one or more screens of this group.
T cell modulator = T cell immune modulators affecting CD8 T cell-vesicle binding; response (vesicle binding), % at 7 µM; 2C CD8+ T cell-vesicle binding, flow cytometry; stronger effect = lower value; actives 0.068% (n = 330,000);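 active = response, share of CD8 T cells binding vesicles, and their 90th percentile fluorescence all below set limits, cut at about 80% in these data, passing the limit was not always enough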;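 also: values below 100% mean blocked vesicle binding to the CD8+ T cells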
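Incubation: binding step 1.5 h, 37 °C, antibody labelling 20 min, ice; system: murine 2C transgenic CD8+ T lymphocytes; technique: cytometric PE anti-B7-1 and Alexa647 anti-CD8 signals after 1% paraformaldehyde fixation; also added: QL9-charged Drosophila Ld/ICAM-1/B7-1 vesicles; control set: naked versus QL9-loaded vesicles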
Rin1-Abl PPI inh = human Rin1-Abl interaction inhibition; actives 0.4% (n = 360,000); P00519+Q13671; AID 588664; inhibition, % at 7.35 µM; TR-FRET Rin1/Abl binding, biochemical; in the data active = inhibition above about 5%, passing the limit was not always enough
GRK2 inh = blocks RNA aptamer binding to human GRK2 | actives 0.59% (n = 330,000) | bead flow cytometry, FAM-aptamer displacement from GRK2 | AID 488847 | inhibition of aptamer binding, % at 10 µM;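 active = inhibition of aptamer binding above 40%, roughly 3 SD of noise, on plates passing a quality check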;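 also: median bead fluorescence of bound FAM aptamer so fluorescent compounds give negative values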
Target sequence (P25098 whole entry, looked up): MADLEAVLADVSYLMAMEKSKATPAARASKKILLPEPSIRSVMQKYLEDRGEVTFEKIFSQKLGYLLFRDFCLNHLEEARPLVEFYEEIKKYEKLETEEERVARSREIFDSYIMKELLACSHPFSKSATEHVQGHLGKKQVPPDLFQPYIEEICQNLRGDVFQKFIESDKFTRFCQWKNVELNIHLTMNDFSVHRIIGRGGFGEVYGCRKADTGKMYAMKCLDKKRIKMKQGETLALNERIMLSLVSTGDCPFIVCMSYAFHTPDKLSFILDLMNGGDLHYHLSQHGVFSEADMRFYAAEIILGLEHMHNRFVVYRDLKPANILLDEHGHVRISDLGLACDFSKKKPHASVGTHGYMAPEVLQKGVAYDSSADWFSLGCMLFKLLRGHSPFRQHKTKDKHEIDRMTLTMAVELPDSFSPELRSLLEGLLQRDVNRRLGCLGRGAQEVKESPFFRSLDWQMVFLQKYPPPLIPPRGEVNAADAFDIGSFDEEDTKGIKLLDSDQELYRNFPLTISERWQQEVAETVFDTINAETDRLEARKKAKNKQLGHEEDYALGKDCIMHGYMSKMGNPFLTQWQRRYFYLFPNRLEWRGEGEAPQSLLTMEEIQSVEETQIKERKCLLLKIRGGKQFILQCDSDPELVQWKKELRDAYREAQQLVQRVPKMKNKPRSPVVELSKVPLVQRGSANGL
SKN-1 inh = inhibitors of C. elegans SKN-1; inhibition, % at 21.8 µM; AID 624304; C. elegans VP596 Pgst-4::GFP/RFP ratio, acrylamide-induced, 24 h; actives 0.49% (n = 360,000);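 active = interference check ratio from 0.5 to 1.5 plus GFP to RFP signal ratio inhibition reaching or exceeding a fixed threshold, cut at about 30% in these data, passing the limit was not always enough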
Myeloid diff 2 = promotes myeloid progenitor differentiation | ER-HoxA9 myeloid progenitors, lysozyme-GFP differentiation, flow cytometry | actives 1% (n = 360,000) | calls only at 10 µM;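 active = normalized GFP-positive differentiation at or above the plate's own cutoff, the solvent-only control mean plus 3 SD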;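 also: cells exposed to compound for four days before flow analysis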
Rce1 inh = inhibitors of yeast Ras-converting enzyme | calls only | yeast membranes, quenched prenylated peptide cleavage fluorescence | Q03530 | actives 0.27% (n = 290,000);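 active = fall in fluorescence gain of 50% or more versus controls, with final raw signal at or below 3038400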;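 also: plate controls were neutral control wells for no effect and wells lacking membranes for full effect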
GRK2 CP1 = confirmation of human GRK2 inhibitors displacing RNA aptamer | shares compounds with GRK2 inh | bead-bound GRK2, FAM-aptamer displacement, flow cytometry | aptamer displacement, % at 10 µM | actives 4% (n = 2,000) | AID 504451;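 active = aptamer displacement above 40%, near three times the noise of non-fluorescent compounds, on plates passing quality checks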;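 also: negative values mostly reflect intrinsic compound fluorescence rather than true enhancement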
Aptamer quench SP = counter-screen for GRK2 aptamer inhibitors: fluorescent aptamer quenchers | fluorescence response (% of DMSO), % at 10 µM | Carboxyfluorescein RNA aptamer on beads, flow cytometry quenching; stronger effect = lower value | 2,000 tested, under 10 active | shares compounds with GRK2 inh;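 active = compounds that quench the bead-bound fluorescent RNA probe, cutting fluorescence to under half of the solvent control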;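 also: counterscreen run without GRK2 so only probe quenching by compound is measured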
GRK2 CP2 = confirmation of human GRK2 inhibitors binding RNA aptamer site | shares compounds with GRK2 inh | bead-bound GRK2, FAM-aptamer displacement, flow cytometry | inhibition of aptamer binding, % at 10 µM | 360 tested, under 10 active | AID 504782;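 active = inhibition of aptamer binding above 40%, about triple the noise seen with nonglowing compounds, on plates passing quality control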;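 also: negative values mostly come from compounds that fluoresce themselves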
FAM quench CP2 = aptamer fluorescence quenching in GRK2 counter-screen; shares compounds with GRK2 inh; fluorescence response vs DMSO, % at 10 µM; carboxyfluorescein RNA aptamer beads, flow cytometry quenching; stronger effect = lower value; AID 588494; 360 tested, under 10 active;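 active = response vs DMSO under 50%, meaning signal dropped by over half, treated as fluorescence quencher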;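 also: labelled aptamer on streptavidin beads without GRK2 as a quench counter-screen; 100% = bead fluorescence of DMSO wells and lower means quenching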
The depositor's hits bear a star.

How did O=C(O)c1cc(-c2ccc(/C=C3\NC(=O)N(c4ccccc4)C3=O)o2)ccc1Cl do in these assays?
T cell modulator: 665; Rin1-Abl PPI inh: -2; GRK2 inh: 86*; SKN-1 inh: 14; Myeloid diff 2: inactive; Rce1 inh: inactive; GRK2 CP1: 20; Aptamer quench SP: 102

How did CC(=O)Nc1ccc(CC(=O)O)cc1 do in these assays?
T cell modulator: 266; Rin1-Abl PPI inh: 0; GRK2 inh: 0; SKN-1 inh: 9; Myeloid diff 2: inactive; Rce1 inh: inactive

Results for CC(OC(=O)[C@@H](NC(=O)c1ccco1)C(C)C)C(=O)Nc1ncc(Cl)cc1Cl (some centres undefined) ?
T cell modulator: 288; Rin1-Abl PPI inh: 0; GRK2 inh: 0; SKN-1 inh: -3; Myeloid diff 2: inactive

Results for Cc1ccnc(NC(=O)CCC(=O)c2cc(C)sc2C)c1 ?
T cell modulator: 107; Rin1-Abl PPI inh: -2; GRK2 inh: 2; SKN-1 inh: 1; Myeloid diff 2: inactive; Rce1 inh: inactive

What do the screens show for `O=C(COC(=O)CNC(=O)c1cccc(Br)c1)Nc1nnc(-c2ccccc2)o1`?
T cell modulator: 409; Rin1-Abl PPI inh: 0; GRK2 inh: 3; SKN-1 inh: -1; Myeloid diff 2: inactive

Results for COc1cc(N=Nc2ccc3ccccc3c2)ccc1O ?
T cell modulator: 440; Rin1-Abl PPI inh: 0; GRK2 inh: 0; SKN-1 inh: 13; Myeloid diff 2: inactive; Rce1 inh: inactive

What do the screens show for `C/C(=N\OCc1ccccc1C#N)c1cc2ccccc2o1`?
T cell modulator: inactive; Rin1-Abl PPI inh: 0; GRK2 inh: 47*; SKN-1 inh: -1; Myeloid diff 2: inactive; Rce1 inh: inactive; GRK2 CP1: -11; Aptamer quench SP: 100

How did CCOC(=O)c1sc2ncc([N+](=O)[O-])cc2c1N do in these assays?
T cell modulator: 155; Rin1-Abl PPI inh: -7; GRK2 inh: 2; SKN-1 inh: 6; Myeloid diff 2: inactive; Rce1 inh: inactive

Results for CCCCCn1c(CN2CCCCC2CC)nc2c1c(=O)n(C)c(=O)n2C (centres undefined) ?
T cell modulator: 528; Rin1-Abl PPI inh: -3; GRK2 inh: 0; SKN-1 inh: -10; Myeloid diff 2: inactive; Rce1 inh: inactive; GRK2 CP1: 0; Aptamer quench SP: 101

What do the screens show for `Cn1c(SCc2cccc([N+](=O)[O-])c2)nc2ccccc2c1=O`?
T cell modulator: 132; Rin1-Abl PPI inh: 4; GRK2 inh: 47*; SKN-1 inh: 3; Myeloid diff 2: inactive; GRK2 CP1: -1; Aptamer quench SP: 100

Results for O=C1CC(N2CCN(c3ccccc3)CC2)C(=O)N1c1cccc(Cl)c1 (centres undefined) ?
T cell modulator: 144; Rin1-Abl PPI inh: -2; GRK2 inh: 43*; SKN-1 inh: 6; Myeloid diff 2: inactive; Rce1 inh: inactive; GRK2 CP1: 3; Aptamer quench SP: 96

What do the screens show for `COc1cc(CN(C(=O)c2ccco2)c2ccc(C)cc2)ccc1O`?
T cell modulator: 519; Rin1-Abl PPI inh: 2; GRK2 inh: 0; SKN-1 inh: -7; Myeloid diff 2: inactive; Rce1 inh: inactive

What do the screens show for `COc1ccc(NC(=O)CSc2nncn2C)c([N+](=O)[O-])c1`?
T cell modulator: 466; Rin1-Abl PPI inh: -3; GRK2 inh: 51*; SKN-1 inh: 6; Myeloid diff 2: inactive; Rce1 inh: inactive; GRK2 CP1: -1; Aptamer quench SP: 104

What do the screens show for `Oc1ccc(C[C@H]2CNCCN2CCc2cc(C(F)(F)F)cc(C(F)(F)F)c2)cc1`?
T cell modulator: 526; Rin1-Abl PPI inh: 2; GRK2 inh: 44*; SKN-1 inh: -3; Myeloid diff 2: inactive; Rce1 inh: inactive; GRK2 CP2: 15; FAM quench CP2: 101

What do the screens show for `Cc1ccccc1C(=O)NNC(=O)c1cccc([N+](=O)[O-])c1`?
T cell modulator: 230; Rin1-Abl PPI inh: -1; GRK2 inh: 60*; SKN-1 inh: 1; Myeloid diff 2: inactive; Rce1 inh: inactive; GRK2 CP1: -4; Aptamer quench SP: 101

What do the screens show for `Cc1ccc(-c2cnc3ccccc3n2)cc1C`?
T cell modulator: 362; Rin1-Abl PPI inh: 2; GRK2 inh: 0; SKN-1 inh: 7; Myeloid diff 2: inactive; Rce1 inh: inactive; GRK2 CP1: 2; Aptamer quench SP: 101

What do the screens show for `O=C(CSc1nc(O)c(-c2ccccc2)c(=O)[nH]1)N1CCOCC1`?
T cell modulator: 324; Rin1-Abl PPI inh: -2; GRK2 inh: 0; SKN-1 inh: 1; Myeloid diff 2: inactive; Rce1 inh: inactive

How did COc1cccc(NS(=O)(=O)c2c(C)n(C)c(=O)n(C)c2=O)c1 do in these assays?
T cell modulator: 232; Rin1-Abl PPI inh: -2; GRK2 inh: 84*; SKN-1 inh: -5; Myeloid diff 2: inactive; Rce1 inh: inactive; GRK2 CP1: 17; Aptamer quench SP: 97

How did CC(C)C1Oc2ccccc2N(CC(=O)NC2CCCCC2)C1=O (centres undefined) do in these assays?
T cell modulator: 239; Rin1-Abl PPI inh: 2; GRK2 inh: 1; SKN-1 inh: 6; Myeloid diff 2: inactive; Rce1 inh: inactive

Results for CCN(CC)S(=O)(=O)c1ccc(=O)n(CC(=O)N2Cc3ccccc3CC2C(N)=O)c1 (centres undefined) ?
Rin1-Abl PPI inh: 4; SKN-1 inh: -2; Myeloid diff 2: inactive

What do the screens show for `Nc1nc(SCC(=O)NCc2ccco2)[nH]c(=O)c1-c1ccccc1`?
T cell modulator: 384; Rin1-Abl PPI inh: 2; GRK2 inh: 24; SKN-1 inh: 3; Myeloid diff 2: inactive; Rce1 inh: inactive; GRK2 CP2: -8; FAM quench CP2: 103
